Results taken from ChEMBL document CHEMBL4680083, “Identification of Tricyclic Agonists of Sphingosine-1-phosphate Receptor 1 (S1P) Employing Ligand-Based Drug Design” (J Med Chem, 2016).

Key:
[1] = molecular target: T1, Sphingosine 1-phosphate receptor 1 (Homo sapiens, UniProt P21453); test: Agonist activity at human S1P1 expressed in CHO cell membranes assessed as stimulation of [35S]-GTPgamma-S binding measured after 45 mins by liquid scintillation counting method; design: species or system Cell membrane
Outline: (§1)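 S1P1/CHO cell membranes at 3 μg protein/well with 3-fold compound dilutions. [35S]GTPγS 0.2 nM final, 45 min at room temperature. Filter-plate capture, water washes, scintillation counting. EC50 taken at 50% of each compound's own Ymax.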

Rattus norvegicus [2] = test: Reduction in circulating lymphocytes count in Lewis rat blood at 1 mg/kg, po measured at 4 hrs by hematology analyzer based analysis; assay type: functional; design: scale not given: the % may be the effect or the level left
Outline: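 Lewis rats were given an oral dose as a solution or suspension in PEG300, with controls receiving vehicle only. Blood was taken by retro-orbital bleeding under isoflurane at 4 and 24 h. Lymphocytes were counted on a hematology analyzer. Reduction is relative to the vehicle group, averaged over the animals in each group (n = 3−4).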

[3] = Plasma concentration in Lewis rat at 1 mg/kg, po measured at 4 hr; assay type: ADME, organism-based; conditions: Lewis, plasma
Outline: (§2)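 Lewis rats received a single oral 1.0 mg/kg dose as solution or suspension in PEG300. Blood was drawn retro-orbitally under isoflurane at 4 h and 24 h, within the blood lymphocyte reduction study. n = 3−4 per group, group mean reported.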

[4] = Plasma concentration in Lewis rat at 1 mg/kg, po measured at 24 hrs; assay type: ADME, organism-based; conditions: Lewis, plasma; outline: as §2
[5] = molecular target: T1, Sphingosine 1-phosphate receptor 1; test: Agonist activity at human S1P1 expressed in CHO cell membranes assessed as stimulation of [35S]-GTPgamma-S binding measured after 45 mins by liquid scintillation counting method relative to control; conditions: Cell membrane, filed as agonist; outline: as §1
[6] = molecular target: T1, Sphingosine 1-phosphate receptor 1; test: Agonist activity at human S1P1 assessed as stimulation of cAMP accumulation; assay type: functional
[7] = molecular target: Sphingosine 1-phosphate receptor 1 (Rattus norvegicus, UniProt P48303); test: Agonist activity at rat S1P1 expressed in CHO cell membranes assessed as stimulation of [35S]-GTPgamma-S binding measured after 45 mins by liquid scintillation counting method; design: species or system Cell membrane; outline: as §1
[8] = Protein binding in dog assessed as bound fraction; assay type: ADME, Canis lupus familiaris; conditions: read-out: PB (converted)
[9] = molecular target: Voltage-gated inwardly rectifying potassium channel KCNH2 (Homo sapiens, UniProt Q12809); test: Inhibition of human ERG by patch clamp assay
Homo sapiens = organism: Homo sapiens; test: Inhibition of sodium channel (unknown origin) assessed as reduction in 1 and 4 Hz-induced channel current at 10 uM by patch clamp technique relative to control
Cytochrome P450 2B6 = molecular target: T2, Cytochrome P450 2B6 (Homo sapiens, UniProt P20813); test: Inhibition of CYP2B6 (unknown origin); assay type: ADME
T2 sequence (P20813 whole entry): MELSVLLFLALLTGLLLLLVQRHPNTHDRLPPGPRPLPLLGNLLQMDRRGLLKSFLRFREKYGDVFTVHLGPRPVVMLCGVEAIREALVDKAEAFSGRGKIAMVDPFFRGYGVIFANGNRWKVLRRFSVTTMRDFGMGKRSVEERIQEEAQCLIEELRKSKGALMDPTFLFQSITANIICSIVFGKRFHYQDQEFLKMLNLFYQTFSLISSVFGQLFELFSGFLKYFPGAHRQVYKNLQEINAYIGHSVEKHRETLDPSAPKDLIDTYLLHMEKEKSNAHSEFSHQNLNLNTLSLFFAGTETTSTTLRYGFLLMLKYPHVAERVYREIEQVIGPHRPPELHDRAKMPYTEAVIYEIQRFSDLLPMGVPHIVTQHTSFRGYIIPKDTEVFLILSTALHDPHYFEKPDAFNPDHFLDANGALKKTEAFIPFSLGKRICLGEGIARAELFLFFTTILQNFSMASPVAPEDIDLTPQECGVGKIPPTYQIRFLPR

Cytochrome P450 2C9 = Cytochrome P450 2C9 (Homo sapiens, UniProt P11712); test: Inhibition of CYP2C9 (unknown origin); assay type: ADME
[10] = Permeability of compound at pH 7.7 by PAMPA; assay type: ADME; conditions: read-out: permeability
[11] = Permeability of compound at pH 5.5 by PAMPA; assay type: ADME; conditions: read-out: permeability
[12] = Metabolic stability in human assessed as half-life; assay type: ADME
[13] = Metabolic stability in mouse assessed as half-life; assay type: ADME
[14] = Metabolic stability in rat assessed as half-life; assay type: ADME
[15] = Metabolic stability in dog assessed as half-life; assay type: ADME, Canis lupus familiaris
[16] = Cmax in dog at 0.1 mg/kg, po or 0.1 mg/kg, iv; assay type: ADME, organism-based, Canis lupus familiaris; design: dose 0.1 mg/kg; conditions: in vivo
[17] = Tmax in mouse at 5 mg/kg, po or 2 mg/kg, iv; assay type: ADME, organism-based; conditions: in vivo
[18] = Tmax in rat at 1 mg/kg, po or 1 mg/kg, iv; assay type: ADME, organism-based; conditions: in vivo
[19] = Tmax in dog at 0.1 mg/kg, po or 0.1 mg/kg, iv; assay type: ADME, organism-based, Canis lupus familiaris; conditions: in vivo
[20] = Half-life in rat at 1 mg/kg, po or 1 mg/kg, iv; assay type: ADME, organism-based; conditions: in vivo
[21] = Half-life in cynomolgus monkey at 0.5 mg/kg, po or 0.5 mg/kg, iv; assay type: ADME, organism-based, Macaca fascicularis; conditions: in vivo
[22] = Half-life in dog at 0.1 mg/kg, po or 0.1 mg/kg, iv; assay type: ADME, organism-based, Canis lupus familiaris; conditions: in vivo
[23] = Clearance in dog at 0.1 mg/kg, po or 0.1 mg/kg, iv; assay type: ADME, organism-based, Canis lupus familiaris; conditions: in vivo
[24] = Oral bioavailability in rat at 1 mg/kg; assay type: ADME, organism-based; conditions: in vivo
[25] = Oral bioavailability in dog at 0.1 mg/kg; assay type: ADME, organism-based, Canis lupus familiaris; conditions: in vivo
Rattus norvegicus [26] = test: Antiarthritic activity in Lewis rat model of Complete Freund's adjuvant-induced arthritis assessed as effective dose causing reduction in paw swelling administered orally once daily for 21 days after CFA injection and measured weekly three times upto day 21 by water displacement plethysmometer; assay type: functional; conditions: po, 504 h, time 21 day
Outline: (§3)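 Male Lewis rats, 200−225 g, n = 8 per group. Immunized at the tail base with 100 μL of 10 mg/mL ground Mycobacterium butyricum in incomplete Freund's adjuvant. Oral dosing once daily in PEG300 vehicle from the day of immunization for 21 days, at 0.03, 0.1 or 1.0 mg/kg. Dexamethasone 0.1 mg/kg PO QD as positive control. Paw volume by water displacement plethysmometry, day 7 to day 21.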

Rattus norvegicus [27] = test: Antiarthritic activity in Lewis rat model of Complete Freund's adjuvant-induced arthritis assessed as reduction in paw swelling administered orally once daily for 21 days after CFA injection and measured weekly three times upto day 21 by water displacement plethysmometer; assay type: functional, organism-based; conditions: 504 h; outline: as §3

T1 sequence (P21453 whole entry): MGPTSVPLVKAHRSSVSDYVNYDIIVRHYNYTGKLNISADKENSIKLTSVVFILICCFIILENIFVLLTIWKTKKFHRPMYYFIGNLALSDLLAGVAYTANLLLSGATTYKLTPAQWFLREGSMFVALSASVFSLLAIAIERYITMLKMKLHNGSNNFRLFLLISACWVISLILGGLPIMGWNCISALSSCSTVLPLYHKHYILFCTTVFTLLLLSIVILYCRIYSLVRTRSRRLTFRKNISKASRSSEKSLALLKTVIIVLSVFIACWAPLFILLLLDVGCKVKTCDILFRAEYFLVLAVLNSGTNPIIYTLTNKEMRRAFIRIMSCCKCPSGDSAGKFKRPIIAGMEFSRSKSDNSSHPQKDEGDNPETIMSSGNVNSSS
Sequence of Sphingosine 1-phosphate receptor 1 (Rattus norvegicus, UniProt P48303) (P48303 whole entry): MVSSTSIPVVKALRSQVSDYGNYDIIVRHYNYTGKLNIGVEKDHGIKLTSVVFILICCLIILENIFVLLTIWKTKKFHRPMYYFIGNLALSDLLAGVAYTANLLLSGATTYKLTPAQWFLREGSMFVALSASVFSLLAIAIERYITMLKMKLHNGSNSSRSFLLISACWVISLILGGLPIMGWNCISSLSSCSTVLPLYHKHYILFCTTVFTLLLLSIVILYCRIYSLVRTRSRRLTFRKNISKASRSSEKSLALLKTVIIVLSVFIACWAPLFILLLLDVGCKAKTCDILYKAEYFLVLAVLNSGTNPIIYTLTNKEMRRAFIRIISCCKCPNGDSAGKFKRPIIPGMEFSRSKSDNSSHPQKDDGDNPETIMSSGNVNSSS
Sequence of Voltage-gated inwardly rectifying potassium channel KCNH2 (Q12809 whole entry): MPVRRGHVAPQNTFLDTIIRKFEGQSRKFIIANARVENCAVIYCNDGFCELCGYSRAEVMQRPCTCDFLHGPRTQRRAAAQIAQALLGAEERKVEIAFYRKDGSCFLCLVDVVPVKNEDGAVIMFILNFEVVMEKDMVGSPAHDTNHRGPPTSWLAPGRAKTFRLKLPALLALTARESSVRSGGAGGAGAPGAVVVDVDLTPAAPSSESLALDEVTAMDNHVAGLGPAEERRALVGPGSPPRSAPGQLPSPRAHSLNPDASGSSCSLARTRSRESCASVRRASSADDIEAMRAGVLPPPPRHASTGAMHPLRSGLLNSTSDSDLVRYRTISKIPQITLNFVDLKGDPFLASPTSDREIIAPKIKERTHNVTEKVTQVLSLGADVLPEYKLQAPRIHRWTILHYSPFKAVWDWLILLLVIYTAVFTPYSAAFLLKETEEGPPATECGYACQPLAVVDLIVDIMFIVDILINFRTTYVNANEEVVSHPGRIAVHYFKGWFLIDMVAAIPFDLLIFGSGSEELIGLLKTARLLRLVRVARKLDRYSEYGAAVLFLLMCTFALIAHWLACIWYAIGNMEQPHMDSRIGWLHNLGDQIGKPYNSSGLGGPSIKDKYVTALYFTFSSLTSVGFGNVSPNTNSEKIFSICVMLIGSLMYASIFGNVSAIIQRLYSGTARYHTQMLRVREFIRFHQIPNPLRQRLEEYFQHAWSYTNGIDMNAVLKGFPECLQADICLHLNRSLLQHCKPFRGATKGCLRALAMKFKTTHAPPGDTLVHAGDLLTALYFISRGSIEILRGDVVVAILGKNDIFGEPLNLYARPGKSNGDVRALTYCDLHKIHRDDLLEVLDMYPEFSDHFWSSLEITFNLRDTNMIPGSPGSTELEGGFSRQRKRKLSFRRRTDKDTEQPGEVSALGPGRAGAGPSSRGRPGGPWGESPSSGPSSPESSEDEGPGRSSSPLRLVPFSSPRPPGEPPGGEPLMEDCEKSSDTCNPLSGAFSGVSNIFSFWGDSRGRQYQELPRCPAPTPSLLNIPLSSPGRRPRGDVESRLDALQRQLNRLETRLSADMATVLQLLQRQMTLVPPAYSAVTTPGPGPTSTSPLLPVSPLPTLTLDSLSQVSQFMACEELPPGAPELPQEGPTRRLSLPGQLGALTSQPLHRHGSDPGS
Sequence of Cytochrome P450 2C9 (P11712 whole entry): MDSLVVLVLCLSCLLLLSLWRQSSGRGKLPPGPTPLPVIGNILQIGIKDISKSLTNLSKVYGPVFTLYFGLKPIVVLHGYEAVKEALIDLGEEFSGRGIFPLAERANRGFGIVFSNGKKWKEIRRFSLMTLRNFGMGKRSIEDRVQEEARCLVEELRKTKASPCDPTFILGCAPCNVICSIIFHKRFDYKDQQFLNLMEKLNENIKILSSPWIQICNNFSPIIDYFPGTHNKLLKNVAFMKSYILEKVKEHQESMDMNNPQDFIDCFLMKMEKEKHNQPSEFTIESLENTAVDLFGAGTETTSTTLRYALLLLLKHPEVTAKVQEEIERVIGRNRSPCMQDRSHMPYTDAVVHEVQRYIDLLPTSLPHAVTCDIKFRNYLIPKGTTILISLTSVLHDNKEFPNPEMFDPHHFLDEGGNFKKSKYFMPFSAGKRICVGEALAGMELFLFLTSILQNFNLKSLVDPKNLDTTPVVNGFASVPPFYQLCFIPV

EC50 [1]: 0.59 nM
concentration at 4 h [3]: 55 nM
concentration at 24 h [4]: 13 nM
Emax [5]: 95%
EC50 [6]: 0.032 nM
EC50 [7]: 0.31 nM
fraction unbound [8]: 0.005
inhibition (Homo sapiens): 12%
IC50 (Cytochrome P450 2B6): > 40000 nM
IC50 (Cytochrome P450 2C9): > 40000 nM
Papp [10]: 28 ×10⁻⁶ cm/s
Papp [11]: 26 ×10⁻⁶ cm/s
half-life [12]: > 2 h
half-life [13]: > 2 h
half-life [14]: > 2 h
half-life [15]: > 2 h
Cmax [16]: 90 nM
Tmax [17]: 3 h
Tmax [18]: 4 h
Tmax [19]: 8 h
half-life [20]: 7.9 h
half-life [21]: 18 h
half-life [22]: 23.1 h
clearance [23]: 1.4 mL/min/kg
bioavailability [24]: 43%
bioavailability [25]: 95%
EC50 (Rattus norvegicus [27]): 24 nM
SMILES: O=C(O)C1CN(Cc2ccc3c(c2)CCc2c-3noc2-c2onc(-c3ccccc3)c2C(F)(F)F)C1
Activity (Rattus norvegicus [2]): 83%
IC50 [9]: 2000 nM
ED50 (Rattus norvegicus [26]): 0.09 mg/kg
